FXN GAA850 act = frataxin GAA850 promoter activation; hit rate 0.56% among 360,000; activation, % at 6 µM; HEK293 lucGAA850 FXN promoter luciferase reporter, 24 h; percent of 10 µM SAHA response;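 active = activation above the average of all compounds screened plus 3 SD, cutoff fixed separately per campaign, cut at about 7.5% in these data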;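 note: 0% = DMSO wells and 100% = 10 µM SAHA wells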
HIF act = HIF pathway transcriptional activation; hit rate 0.32% among 300,000; AID 1910; activation, % at 7.5 µM (by protocol); U2OS HRE-luciferase reporter, luminescence; normalized: DMSO 0%, desferrioxamine 100%;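 active = mean activation of at least 10% of the iron chelator positive control signal, with at least half of replicates also reaching 10%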
Neddyl block = inhibitors of human cullin neddylation | TR-FRET cullin neddylation, biochemical | inhibition, % at 25 µM | hit rate 0.58% among 360,000 | AID 651699; in the data active = inhibition above about 36%
proCasp7 act = counter-screen: procaspase-7 (human) activation; activation, % at 8.5 µM; hit rate 0.093% among 330,000; P55210; recombinant procaspase-7, Ac-DEVD-pNA absorbance 405 nm; D23A/D198A/D206A triple mutant, cannot self-cleave; scale: DMSO 0, 5 µM enzyme 100; AID 463210;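 active = percent activation above the screen-wide mean plus 3 SD, cut at about 25% in these data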
Target sequence (P55210 whole entry D23A/D198A/D206A): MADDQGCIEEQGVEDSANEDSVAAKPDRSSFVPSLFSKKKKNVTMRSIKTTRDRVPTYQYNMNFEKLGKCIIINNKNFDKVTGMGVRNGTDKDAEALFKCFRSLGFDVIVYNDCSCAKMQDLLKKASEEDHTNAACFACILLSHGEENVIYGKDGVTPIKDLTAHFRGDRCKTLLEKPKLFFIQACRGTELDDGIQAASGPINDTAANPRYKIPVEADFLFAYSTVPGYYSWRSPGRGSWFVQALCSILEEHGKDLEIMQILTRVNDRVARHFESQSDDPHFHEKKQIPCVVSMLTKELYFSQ
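Assay system – Uncleavable procaspase-7 mutant enzyme · Quantity – 2 µM procaspase-7 mutant as dispensed · Times – 1 h preincubation, 2 h reaction · Dosing – single nominal 8.5 µM compound dose, 0.8% DMSO final · Buffer or medium – Zinc-free 50 mM HEPES buffer, pH 7.4, with NaCl and Triton X-100 · Detection – Epi-absorbance of released pNA at 405 nm, two timepoints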
Calb FLC = C. albicans growth modulation with fluconazole | hit rate 0.57% among 300,000 | growth inhibition, % (concentration not given with the values) | AID 1979 | C. albicans CaCi-2 + fluconazole, Alamar Blue growth, 48 h;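 active = growth inhibition above about 58% in most replicates, limit read from the data, passing the limit was not always enough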;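 note: all wells also contain fluconazole at 8 µg/ml as a sub-toxic cotreatment; 0% = median of DMSO wells and 100% = median of geldanamycin control wells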
proCasp3 act = activators of human procaspase-3; recombinant procaspase-3 D3A, Ac-DEVD-pNA absorbance 405 nm; AID 463141; P42574; hit rate 0.11% among 330,000; activation, % at 8.5 µM;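 active = activation above the mean of all tested compounds plus 3 SD, cut at about 21% in these data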;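 note: 0% = DMSO alone and 100% = DMSO wells spiked with extra 5 µM PC-3 D3A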
Target sequence (P42574 whole entry D9A/D28A/D175A): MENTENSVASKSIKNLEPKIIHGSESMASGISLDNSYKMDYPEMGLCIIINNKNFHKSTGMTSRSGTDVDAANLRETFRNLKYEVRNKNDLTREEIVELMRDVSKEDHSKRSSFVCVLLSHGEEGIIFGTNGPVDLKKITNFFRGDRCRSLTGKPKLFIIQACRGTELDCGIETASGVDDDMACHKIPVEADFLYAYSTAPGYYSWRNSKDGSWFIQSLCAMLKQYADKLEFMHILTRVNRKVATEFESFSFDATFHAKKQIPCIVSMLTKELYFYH
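Assay system: Procaspase-3 D3A mutant, all three cleavage aspartates alanine. Buffer or medium: Zinc-free HEPES saline buffer with Triton X-100. Times: 1 h compound preincubation, 2 h substrate hydrolysis at 25 °C. Measured by: 405 nm absorbance of p-nitroaniline, reads at 0 and 120 min. Read-out basis: percent activation relative to control range. Replicates: singlicate.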
procasp7 triplic = counter-screen for procaspase-3 activators: activators of human procaspase-7 | recombinant procaspase-7, Ac-DEVD-pNA absorbance; asp23/198/206-to-Ala mutant, cannot self-cleave | AID 488941 | activation, % at 8.5 µM | 210 tested, under 10 active | shares compounds with proCasp3 act;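 active = mean activation above a set limit taken from an earlier procaspase-7 screen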;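 note: 0% = DMSO wells and 100% = DMSO plus 5 µM procaspase-7 enzyme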
proCasp3 confirm = confirmation of human procaspase-3 activators | activation, % at 8.5 µM | AID 488954 | shares compounds with proCasp3 act | hit rate 10% among 210 | recombinant PC-3 D3A, Ac-DEVD-pNA absorbance 405 nm; 100% is higher-enzyme control;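 active = mean activation above a set limit carried over from the earlier primary screen, cut at about 22% in these data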
PC3 D3A act = counter-screen for dual procaspase-3/7 activators: human procaspase-3 activation; 290 tested, under 10 active; AID 493114; shares compounds with proCasp7 act; recombinant PC-3 D3A, Ac-DEVD-pNA absorbance 405 nm; aspartates 9, 28, 175 changed to alanine; 100% = enzyme control; activation, % at 8.5 µM;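 active = mean percent activation across triplicates above a set limit taken from the earlier primary procaspase-3 screen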;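 note: 0% = DMSO wells and 100% = DMSO wells with 5 µM added PC-3 D3A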
PC7 dual conf = activates human procaspase-7, confirming dual procaspase activators | shares compounds with proCasp7 act | recombinant procaspase-7, Ac-DEVD-pNA absorbance 405 nm; D23A/D198A/D206A mutant that cannot self-cleave | activation, % at 8.5 µM | 290 tested, under 10 active | AID 493115;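 active = mean activation above a set limit carried over from the earlier primary screen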;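 note: 0% = DMSO only and 100% = DMSO with added 5 µM PC-7 enzyme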
GAA30 FXN cntr = activates GAA30 frataxin promoter, counter-screen for GAA850 activators. HEK293 lucGAA30 FXN promoter luciferase, 24 h; DMSO = 0%, 5 µM ipriflavone = 100%. activation, % at 6 µM. hit rate 66% among 1,900. AID 588350. shares compounds with FXN GAA850 act;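 active = mean activation above the mean of solvent-only control wells plus 3 SD, cut at about 22% in these data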;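 note: counterscreen of GAA850 promoter hits where activity marks nonselective or luminescence artifacts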
GAA850 confirm = confirmation of GAA850 frataxin (FXN) promoter activators; activation, % at 6 µM; AID 588351; HEK293 lucGAA850 FXN promoter luciferase reporter, 24 h; 100% = activation by SAHA; shares compounds with FXN GAA850 act; hit rate 86% among 1,900;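 active = mean activation above a set limit taken from the primary screen, cut at about 8% in these data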;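 note: 0% = DMSO wells and 100% = 10 µM SAHA wells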
* = called active by the depositor; · = not tested or not shown. Compounds with a hit are over-represented: about 1.9% of the library has one in this group of screens.

SMILES	FXN GAA850 act	HIF act	Neddyl block	proCasp7 act	Calb FLC	proCasp3 act	GAA30 FXN cntr	GAA850 confirm	others
CCC(C)NC(=O)c1c(N)n(Cc2ccc3c(c2)OCO3)c2nc3ccccc3nc12 (stereo not given)	-1	0	·	25	-1	70*	·	·	procasp7 triplic=-20;proCasp3 confirm=-16
O=C(c1cc2cc(Br)ccc2[nH]1)N1CCC2(CC1)OCCO2	2	1	-232	2	8	-1	·	·
COc1ccc(-n2c(C)nc3cc(C(=O)N4CCC5(CC4)OCCO5)ccc32)cc1	3	1	3	1	-9	-4	·	·
Cc1cc(C)cc(N2C(=O)NC(=O)/C(=C\C=C\c3ccco3)C2=O)c1	8.9*	2	10	2	1	-5	-49	-10
COc1ccc2c(c1)C1(C)CCN(C)CC(C1)C2O (stereo not given)	0	·	3	·	·	·	·	·
COC(=O)[C@@H]1[C@@H](C(=O)OC)C2(c3ccccc3-c3ccccc32)N(c2ccc(Cl)cc2)N1C#N	13*	-4	-1	-3	-7	6	-96	-19
CN1CCN(Cc2nc3ccccc3n2C)CC1	1	0	2	-5	-8	3	·	·
CCc1ccc(N2C(=O)NC(=O)/C(=C\C=C\c3ccco3)C2=O)cc1	6	2	9	1	13	-16	·	·
C[n+]1c(-c2ccccc2)cc(-c2ccc(Cl)cc2)cc1-c1ccccc1	0	0	·	-3	97*	2	·	·
COc1cccc2c1cc([N+](=O)[O-])c1c(C(=O)O)cc3c(c12)OCO3	0	·	-2	·	·	·	·	·
CCc1cc2c(cc1-c1csc(C/C(N)=N/O)n1)C(C)(C)CCC2(C)C	1	·	-5	·	·	·	·	·
CCN1C(=O)C(=Cc2ccc(C)s2)C(=O)N(CC)C1=S	9.0*	1	3	-23	-1	-10	79*	45*
CCOc1ccc(-n2c(-c3ccoc3)nc3ccccc3c2=O)cc1	-3	0	-21	-3	-13	3	·	·
CCCNc1oc(-c2cccc3ccccc23)nc1C#N	4	1	·	32*	-3	33*	·	·	PC3 D3A act=-29;PC7 dual conf=-36
CN1C(=O)c2ccccc2NC(=O)[C@]12O[C@@H]2c1ccccc1	13*	0	4	3	-1	4	20	5
COc1ccc2c(c1)/C(=C/c1cnc[nH]1)C(=O)N2	43*	9.9*	-22	-19	·	-13	116*	76*
Cn1cccc1/C=C1\C(=O)NC(=O)N(Cc2ccccc2)C1=O	8.0*	0	-4	-12	-7	-1	-7	24*
Cc1nc2ccccc2c(=O)n1-c1ccc(Br)cn1	-1	0	-2	-5	6	8	·	·
COC(=O)C[C@]1(C(=O)OC)CN(C#N)N(c2ccc(Cl)cc2)C12c1ccccc1-c1ccccc12	-15	-3	2	0	-6	9	·	·
C[C@@H]1CN([C@H](C)CO)C(=O)CCCn2nncc2CO[C@H]1CN(C)C(=O)Oc1ccccc1	-2	·	0	·	·	·	·	·
C=CCNC(=S)N1Cc2ccccc2-n2nncc2C1	1	·	0	·	·	·	·	·
COc1ccc(/C=N/N=C(/N)N[N+](=O)[O-])c(OC)c1	9.7*	1	-13	6	15	-10	75*	26*
O=C(Cc1c[nH]c2ccccc12)NNCc1ccc(N(CCCl)CCCl)cc1	-2	·	-2	·	·	·	·	·
COc1ccc(-c2nc3ccc(C(=O)N4CCC5(CC4)OCCO5)cc3nc2-c2ccc(OC)cc2)cc1	4	-1	·	52*	5	30*	·	·	PC3 D3A act=-28;PC7 dual conf=-35
O=C1NCN(c2ccccc2)C12CCN(C(c1ccnc3ccccc13)c1nnnn1Cc1ccccc1)CC2 (stereo not given)	·	·	0	·	·	·	·	·
SMILES	FXN GAA850 act	HIF act	Neddyl block	proCasp7 act	Calb FLC	proCasp3 act	GAA30 FXN cntr	GAA850 confirm	others
CC(C)c1ccc(N2C(=O)NC(=O)/C(=C/C=C/c3ccco3)C2=O)cc1	8.7*	0	3	-14	-11	-5	3	20*
O=c1[nH]cnc2nc(-c3ccc(N(CCCl)CCCl)cc3)[nH]c12	9.0*	·	·	·	·	·	91*	56*
O=C(CSC1c2ccccc2-c2ccccc21)N/N=C/c1ccccc1O	-5	9.9*	38	-45	19	-37	·	·
CCC(C)OC(=O)c1c(N)n(Cc2cccs2)c2nc3ccccc3nc12 (stereo not given)	-3	0	·	13	4	23*	·	·	procasp7 triplic=-19;proCasp3 confirm=-14
C=CCNC(=O)c1c(N)n(Cc2ccco2)c2nc3ccccc3nc12	9.6*	0	·	-9	-18	4	17	8.6*
O=C(CCc1ccccc1)N1Cc2cc(-c3ccccc3)ccc2-n2nncc2C1	·	·	13	·	·	·	·	·
O=C(Cc1cccs1)N1Cc2ccccc2-n2nncc2C1	0	·	4	·	·	·	·	·
CC(C)CCNC(=O)c1c(N)n(CC2CCCO2)c2nc3ccccc3nc12 (stereo not given)	1	-1	·	20	9	25*	·	·	procasp7 triplic=-21;proCasp3 confirm=-11
OCCCCO	1	·	-1	-2	·	-2	·	·
CCC(=NC(C)c1ccccc1)c1c(O)[nH]c(=O)[nH]c1=O (stereo not given)	8.5*	0	-6	3	1	-5	16	10*
C=C1C(=O)OC2CC3(C)OC3CCC(C)=CC(OC(C)=O)C12 (stereo not given)	-4	·	-6	·	·	·	·	·

Assay outcomes as filed in PubChem BioAssay.
